{"data": "Assay results pooled from the literature", "target": "G protein-coupled receptor kinase 3 (GRK3, Homo sapiens, UniProt P35626)", "Residues used in one study (P35626 1-688)": "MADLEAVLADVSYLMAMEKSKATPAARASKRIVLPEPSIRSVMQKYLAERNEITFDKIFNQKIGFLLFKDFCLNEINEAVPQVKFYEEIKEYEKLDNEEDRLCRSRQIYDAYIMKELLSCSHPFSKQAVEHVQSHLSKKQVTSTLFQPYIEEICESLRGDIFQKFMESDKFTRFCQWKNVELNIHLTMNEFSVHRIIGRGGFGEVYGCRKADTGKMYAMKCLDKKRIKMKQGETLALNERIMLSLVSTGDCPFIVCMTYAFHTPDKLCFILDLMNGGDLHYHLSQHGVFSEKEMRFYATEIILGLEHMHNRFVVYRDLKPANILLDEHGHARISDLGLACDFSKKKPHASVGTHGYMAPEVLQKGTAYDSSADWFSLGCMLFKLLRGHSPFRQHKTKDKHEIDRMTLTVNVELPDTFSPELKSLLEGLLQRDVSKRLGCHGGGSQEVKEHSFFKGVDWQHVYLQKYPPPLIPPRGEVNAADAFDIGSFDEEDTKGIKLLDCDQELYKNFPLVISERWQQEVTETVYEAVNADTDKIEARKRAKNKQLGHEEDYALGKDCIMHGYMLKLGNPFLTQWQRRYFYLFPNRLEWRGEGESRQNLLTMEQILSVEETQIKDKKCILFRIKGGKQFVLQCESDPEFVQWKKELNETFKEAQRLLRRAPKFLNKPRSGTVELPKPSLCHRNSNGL", "note": "Protocols differ between the studies behind these lines."}
{"Structure (SMILES)": "CN(C)C(=O)Cn1cc(-c2nc([C@@](C)(c3ccc(-c4cnc(N)nc4)cc3)C3CC3)no2)cn1", "assay": "cell-free assay, competition with immobilised ligand", "setting": "1 µM", "remaining binding": "86%"}
{"Structure (SMILES)": "c1cncc(-c2cccc(Nc3nccc(NC4CCCCC4)n3)c2)c1", "assay": "binding, competition with immobilised ligand", "setting": "10 µM", "remaining binding": "99%"}
{"Structure (SMILES)": "C[C@@H]1CCN(c2nccc(-c3cnn4ncccc34)n2)C1", "assay": "binding", "setting": "1 µM", "remaining binding": "56%"}
{"Structure (SMILES)": "Cc1nc(N2CC[C@@H](O)C2)ncc1-c1cc(C(F)(F)F)cc2[nH]ncc12", "assay": "binding, competition with immobilised ligand", "setting": "1 µM", "remaining binding": "87%"}
{"Structure (SMILES)": "CNC(=O)[C@@H]1CC[C@@H](n2c(-c3ccc4cnccc4c3)nc3ccc(C(=O)NCc4cccc(C(N)=O)c4)cc32)C1", "assay": "binding, competition with immobilised ligand", "setting": "1 µM", "remaining binding": "68%"}
{"Structure (SMILES)": "O=C(NCCCN1CCOCC1)c1ccc(Nc2nccc(-c3cc4ccccc4s3)n2)cc1", "assay": "binding, competition with immobilised ligand", "setting": "1 µM", "remaining binding": "88%"}
{"Structure (SMILES)": "NS(=O)(=O)c1cc(NC(=O)C2(c3ccccc3Cl)CC2)ccc1Oc1cccc(Cl)c1", "assay": "cell-free assay, competition with immobilised ligand", "setting": "1 µM", "remaining binding": "100%"}
{"Structure (SMILES)": "CN(C)c1nccc(-c2cnn3ncccc23)n1", "assay": "binding", "setting": "1 µM", "remaining binding": "89%"}
{"Structure (SMILES)": "O=C(O)[C@@H]1[C@@H](Cn2nnc3ccccc3c2=O)CC[C@H]1C(=O)c1ccc(OCCC2CCOCC2)cc1", "assay": "cell-free assay, competition with immobilised ligand", "setting": "1 µM", "remaining binding": "100%"}
{"Structure (SMILES)": "O=C(Nc1c[nH]nc1C(=O)NC1CCNCC1)c1cc(F)cc(F)c1", "assay": "binding, competition with immobilised ligand", "setting": "1 µM", "remaining binding": "82%"}
{"Structure (SMILES)": "O=C1CCc2cc(Nc3cc(OC4CCOCC4)c([N+](=O)[O-])cc3Cl)ccc2N1", "assay": "cell-free assay, competition with immobilised ligand", "setting": "1 µM", "remaining binding": "100%"}
{"Structure (SMILES)": "N[C@H]1CCN(c2nccc(-c3cnn4ncccc34)n2)C1", "assay": "binding", "setting": "1 µM", "remaining binding": "66%"}
{"Structure (SMILES)": "COc1cnc(Nc2cccc(S(N)(=O)=O)c2)nc1N1CCN(c2ccccc2)CC1", "assay": "binding, competition with immobilised ligand", "setting": "1 µM", "remaining binding": "72%"}
{"Structure (SMILES)": "c1cnn2ncc(-c3ccnc(N4CCC45COC5)n3)c2c1", "assay": "binding", "setting": "1 µM", "remaining binding": "29%"}
{"Structure (SMILES)": "COc1ncc2cc3ccccc3nc2c1C#N", "assay": "cell-free assay, competition with immobilised ligand", "setting": "5 µM", "remaining binding": "53%"}
{"Structure (SMILES)": "C=CC(=O)N1CCC(C(=O)NCC(=O)N2CCN(c3nc(-c4cnc(N)nc4C(F)F)nc(N4CCOCC4)n3)CC2)CC1", "assay": "binding, competition with immobilised ligand", "setting": "1 µM", "remaining binding": "100%"}
{"Structure (SMILES)": "O=C(c1ccc(Nc2ncc(Cl)c(-c3cc4ccccc4s3)n2)cc1)N1CCC(N2CCCC2)CC1", "assay": "binding, competition with immobilised ligand", "setting": "1 µM", "remaining binding": "63%"}
{"Structure (SMILES)": "Cc1cnn2ncc(-c3ccnc(N(C)C)n3)c2c1", "assay": "binding", "setting": "1 µM", "remaining binding": "67%"}
{"Structure (SMILES)": "O=C(c1ccc(Nc2nccc(-c3cc4ccccc4s3)n2)cc1)N1CCC(N2CCCC2)CC1", "assay": "binding, competition with immobilised ligand", "setting": "1 µM", "remaining binding": "64%"}
{"Structure (SMILES)": "Nc1cnc(N2CCc3cc(S(=O)(=O)Nc4c(F)cc(Cl)cc4F)cc(N4CCCC4=O)c32)nc1", "assay": "cell-free assay, competition with immobilised ligand", "setting": "1 µM", "remaining binding": "100%"}
{"Structure (SMILES)": "CN(C)c1ncc(F)c(-c2cnn3ncccc23)n1", "assay": "binding", "setting": "1 µM", "remaining binding": "100%"}
